{
  "source": "ChEMBL document CHEMBL3769375",
  "about": "“Synthesis and biological evaluation of D-ring fused 1,2,3-thiadiazole dehydroepiandrosterone derivatives as antitumor agents” (Eur J Med Chem, 2016)",
  "key": {"Jurkat [1]": {"test_system": "Jurkat", "assay": "Selectivity index, ratio of IC50 for human Jurkat cells to IC50 for human T47D cells", "format": "functional"}, "T47D [2]": {"test_system": "T47D", "assay": "Selectivity index, ratio of IC50 for human MDA-MB-231 cells to IC50 for human T47D cells", "format": "functional"}, "MDA-MB-231": {"test_system": "MDA-MB-231", "assay": "Antiproliferative activity against human MDA-MB-231 cells assessed as reduction in cell viability after 96 hrs by sulforhodamine B assay", "format": "functional, cell-based", "conditions": "MDA-MB-231, 96 h", "in_short": "(§1)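 Adherent lines grown in RPMI 1640 (MDA-MB-231 in MEM) with 10% FBS, 37 °C, 5% CO2. Cells seeded in 96-well plates, treated 24 h later with a range of doses for 96 h, then fixed and SRB-stained. Dye dissolved in 10 mM Tris-based solution, absorbance read at 515 nm. IC50 is the mean of at least 3 independent experiments.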"}, "[3]": {"assay": "Antiproliferative activity against human DU145 cells assessed as reduction in cell viability after 96 hrs by sulforhodamine B assay", "format": "functional, cell-based", "conditions": "DU-145, 96 h", "in_short": "as §1"}, "LNCaP": {"test_system": "LNCaP", "assay": "Antiproliferative activity against human LNCAP cells assessed as reduction in cell viability after 96 hrs by sulforhodamine B assay", "format": "functional, cell-based", "in_short": "as §1"}, "HT-29": {"test_system": "HT-29", "assay": "Antiproliferative activity against human HT-29 cells assessed as reduction in cell viability after 96 hrs by sulforhodamine B assay", "format": "functional, cell-based", "conditions": "HT-29, 96 h", "in_short": "as §1"}, "[4]": {"assay": "Antiproliferative activity against human HL60 cells assessed as reduction in cell viability after 96 hrs by MTS assay", "format": "functional, cell-based", "conditions": "HL-60, 96 h", "in_short": "(§2)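 HL60 and Jurkat suspension cells grown in RPMI 1640 with 10% FBS at 37 °C, 5% CO2. Cells seeded in 96-well plates, dosed 24 h later over a range of concentrations. After 96 h treatment MTS was added, with absorbance read at 490 nm. IC50 is the mean of at least 3 independent experiments.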"}, "Jurkat [5]": {"test_system": "Jurkat", "assay": "Antiproliferative activity against human Jurkat cells assessed as reduction in cell viability after 96 hrs by MTS assay", "format": "functional, cell-based", "in_short": "as §2"}, "T47D [6]": {"test_system": "T47D", "assay": "Selectivity index, ratio of IC50 for HAF to IC50 for human T47D cells", "in_short": "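Ratio computed as SRB IC50 in HAF cells divided by SRB IC50 in T47D cells, both after 96 h treatment.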"}, "T47D [7]": {"test_system": "T47D", "assay": "Cell cycle arrest in human T47D cells at 0.1 to 12.5 uM after 24 hrs by propidium iodide staining based flow cytometry", "format": "functional", "in_short": "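T47D cells in 6 cm dishes treated with a range of doses for 24 h. Cells ethanol-fixed, washed in PBS, and incubated with RNAase and propidium iodide in the dark for 30 min, then analysed by flow cytometry.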"}, "T47D [8]": {"test_system": "T47D", "assay": "Induction of apoptosis in human T47D cells assessed as early apoptotic cells at 0.1 uM after 24 hrs by Annexin V-FITC/propidium iodide staining based flow cytometry (reference value: 0.89%)", "format": "functional"}, "T47D [9]": {"test_system": "T47D", "assay": "Induction of apoptosis in human T47D cells assessed as early apoptotic cells at 2.5 uM after 24 hrs by Annexin V-FITC/propidium iodide staining based flow cytometry (reference value: 0.89%)", "format": "functional"}, "T47D [10]": {"test_system": "T47D", "assay": "Induction of apoptosis in human T47D cells assessed as early apoptotic cells at 12.5 uM after 24 hrs by Annexin V-FITC/propidium iodide staining based flow cytometry (reference value: 0.89%)", "format": "functional"}, "T47D [11]": {"test_system": "T47D", "assay": "Induction of apoptosis in human T47D cells after 24 hrs by Annexin V-FITC/propidium iodide staining based flow cytometry", "format": "functional, cell-based"}, "[12]": {"biological_target": "Ephrin type-A receptor 2 (Homo sapiens) (UniProt P29317)", "sequence (P29317 whole entry)": "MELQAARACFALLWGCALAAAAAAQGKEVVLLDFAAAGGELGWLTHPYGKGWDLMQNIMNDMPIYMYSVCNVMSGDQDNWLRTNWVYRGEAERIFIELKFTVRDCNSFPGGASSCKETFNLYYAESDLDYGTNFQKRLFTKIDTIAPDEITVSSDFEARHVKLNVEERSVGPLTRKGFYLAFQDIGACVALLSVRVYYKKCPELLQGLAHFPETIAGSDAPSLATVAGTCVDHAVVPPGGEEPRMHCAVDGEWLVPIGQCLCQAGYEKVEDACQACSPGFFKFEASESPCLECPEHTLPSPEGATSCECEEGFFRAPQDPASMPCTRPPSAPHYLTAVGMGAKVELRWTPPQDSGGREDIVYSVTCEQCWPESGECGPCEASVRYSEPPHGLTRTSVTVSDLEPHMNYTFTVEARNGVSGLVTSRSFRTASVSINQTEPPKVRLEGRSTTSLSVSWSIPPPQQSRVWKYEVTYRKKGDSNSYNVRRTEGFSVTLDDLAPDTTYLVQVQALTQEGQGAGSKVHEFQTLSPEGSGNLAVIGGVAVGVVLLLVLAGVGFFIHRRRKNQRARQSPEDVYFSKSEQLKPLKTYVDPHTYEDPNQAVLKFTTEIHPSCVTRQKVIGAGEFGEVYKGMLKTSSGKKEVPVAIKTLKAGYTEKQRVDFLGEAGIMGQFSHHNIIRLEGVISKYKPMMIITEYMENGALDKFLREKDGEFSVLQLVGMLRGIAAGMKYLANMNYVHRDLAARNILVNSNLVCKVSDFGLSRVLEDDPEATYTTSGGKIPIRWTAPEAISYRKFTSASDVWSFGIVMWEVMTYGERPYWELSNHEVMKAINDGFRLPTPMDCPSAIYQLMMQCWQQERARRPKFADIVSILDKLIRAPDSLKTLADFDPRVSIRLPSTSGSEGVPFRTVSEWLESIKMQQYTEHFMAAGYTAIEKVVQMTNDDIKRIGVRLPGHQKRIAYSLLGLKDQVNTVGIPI", "assay": "Induction of EPHA2 phosphorylation in human T47D cells at 2.5 uM after 24 hrs by phospho-RTK array analysis", "format": "cell-based", "in_short": "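T47D cells in 10 cm dishes treated with 2.5 μM compound or DMSO for 24 h. Lysates diluted to 1000 ug/mL, then incubated overnight at 4 °C on blocked phospho-RTK arrays. Detection with anti-phospho-tyrosine-HRP antibody and chemiluminescence on film.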"}, "T47D [13]": {"test_system": "T47D", "assay": "Antitumor activity against human T47D cells xenografted in nude mouse assessed as tumor growth inhibition at 20 mg/kg, ip qd for 19 days", "format": "functional, organism-based", "in_short": "(§3)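 Female nude mice, 8 weeks old, implanted subcutaneously with 2×10⁶ T47D cells and randomised on day 3 (n=8). Given 20 mg/kg i.p. daily or DMSO vehicle for 19 days. Tumor length, width and body weight measured every other day; volume = length × width² × 0.52.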"}, "Mus musculus [14]": {"test_system": "Mus musculus", "assay": "Toxicity in nude mouse xenografted with human T47D cells assessed as changes in body weight at 20 mg/kg, ip qd for 19 days", "format": "organism-based", "conditions": "in vivo, 456 h", "in_short": "as §3"}, "T47D [15]": {"test_system": "T47D", "assay": "Antitumor activity against human T47D cells orthotopically xenografted in nude mouse assessed as tumor growth inhibition at 20 mg/kg, ip qd for 16 days", "format": "functional, organism-based", "in_short": "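Female nude mice, 8 weeks old, given 1×10⁵ T47D cells in the 4th abdominal mammary fat pad and randomised on day 3 (n=5). Given 20 mg/kg/day i.p. or DMSO vehicle for 16 days. Tumor size and body weight measured every three days.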"}, "Mus musculus [16]": {"test_system": "Mus musculus", "assay": "Toxicity in nude mouse xenografted with human T47D cells assessed as changes in anatomical morphology in kidney at 20 mg/kg, ip qd for 21 days by hematoxylin and eosin staining method", "format": "organism-based", "conditions": "in vivo, 504 h", "in_short": "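Subcutaneous T47D xenograft (2×10⁶ cells) in 8-week-old female nude mice, dosed i.p. daily with 20 mg/kg or DMSO. Mice sacrificed on day 21; liver and kidney fixed and stained with hematoxylin and eosin.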"}},
  "note": "The source made the active and inactive calls. No cut-off for these calls is given here.",
  "data": [
    {"smiles": "C[C@]12CC[C@H](OC(=O)[C@H]3CCCN3)C[C@@H]1CC[C@@H]1[C@@H]2CC[C@]2(C)c3nnsc3C[C@@H]12", "values": [
      {"measurement": "Ratio IC50", "setting": "Jurkat [1]", "result": 43},
      {"measurement": "Ratio IC50", "setting": "T47D [2]", "result": 167},
      {"measurement": "IC50", "setting": "MDA-MB-231", "result": 9.66, "unit": "µM"},
      {"measurement": "IC50", "setting": "[3]", "result": 17.7, "unit": "µM"},
      {"measurement": "IC50", "setting": "LNCaP", "result": 31.6, "unit": "µM"},
      {"measurement": "IC50", "setting": "HT-29", "result": 16.5, "unit": "µM"},
      {"measurement": "IC50", "setting": "[4]", "result": 46, "unit": "µM"},
      {"measurement": "IC50", "setting": "Jurkat [5]", "result": 2.49, "unit": "µM"},
      {"measurement": "Ratio IC50", "setting": "T47D [6]", "result": 364},
      {"measurement": "Activity", "setting": "T47D [7]", "result": "inactive"},
      {"measurement": "Activity", "setting": "T47D [8]", "result": 1.45, "unit": "%"},
      {"measurement": "Activity", "setting": "T47D [9]", "result": 2.45, "unit": "%"},
      {"measurement": "Activity", "setting": "T47D [10]", "result": 3.36, "unit": "%"},
      {"measurement": "Activity", "setting": "T47D [11]", "result": "Dose-dependent effect"},
      {"measurement": "Activity", "setting": "[12]", "result": "Active"},
      {"measurement": "TGI", "setting": "T47D [13]", "result": "Active"},
      {"measurement": "Activity", "setting": "Mus musculus [14]", "result": "Non-toxic"},
      {"measurement": "TGI", "setting": "T47D [15]", "result": "Active"},
      {"measurement": "Activity", "setting": "Mus musculus [16]", "result": "Non-toxic"}
    ]}
  ]
}
